V-ATPase pHluor = regulators of yeast V-ATPase proton transport | response, % at 10 µM | S. cerevisiae, pHLuorin cytosolic pH fluorescence | actives 0.37% (n = 350,000); in the data active means response mostly above about 7.3%, no sharp cut-off; inactive means mostly below about 5.4%; further: actives read high
CHOP inhibitor = CHOP inhibition in unfolded protein response; CHO-K1 CHOP-promoter luciferase, tunicamycin-induced, 15-18 h; inhibition, % at 10 µM; actives 3.8% (n = 220,000);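 active means compounds that reduced the stress-induced luciferase reporter signal by more than about 70% of percent inhibition, limit read from the data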
Tb MetRS inh = Trypanosoma brucei MetRS inhibition. purified T. brucei MetRS, ATP depletion, Kinase-Glo luminescence. inhibition, % at 11.9 µM. actives 0.4% (n = 360,000);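 active means inhibition above a per-plate cutoff of the control wells' mean inhibition plus 3 SD, cut at about 5.5% in these data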
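System: purified T. brucei MetRS enzyme / Detection: Kinase-Glo luciferase luminescence reporting remaining unconsumed ATP / Medium: HEPES buffer with MgCl2, KCl, DTT, spermine, BSA, pyrophosphatase / Replication: singlicate, one well per compound / Evaluation: percent inhibition relative to median high and low control wells / Schedule: 2 h aminoacylation at 25 °C after 15 min preincubation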
XBP1 UPR activ = activators of adaptive arm of unfolded protein response (XBP1); CHO-XBP1 luciferase reporter, IRE1-XBP1 UPR activation, luminescence; percent of tunicamycin response, DMSO as zero; AID 463104; actives 0.33% (n = 330,000); activation, % at 20 µM;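 active means versus positive control, 20 µM dose yields 30% or more activation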
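assay system = CHO-XBP1 luciferase reporter cells | amount = 1000 cells/well | buffer or medium = F12 plus 10% FBS | compound dosing = single point, 20 µM final compound, 1% DMSO | incubation = 16-18 h cell attachment at 37 °C, then 6 h compound exposure | detection = Steady-Glo luminescence read | controls = tunicamycin 10 µg/mL and vehicle-only wells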
CHOP UPR activ = apoptotic UPR (CHOP) activation; CHO-CHOP luciferase reporter, luminescence; percent of tunicamycin response over DMSO baseline; activation, % at 10 µM; actives 0.34% (n = 330,000); AID 449763;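 active means at 10 µM dose, activation of 40% or more, normalized to positive control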
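measured by = luciferase luminescence | assay system = CHO-CHOP cells, stable luciferase reporter of PERK-eIF2a-CHOP signalling | amount = 500 reporter cells seeded per well | timing = 6 h compound exposure at 37 °C after overnight seeding | controls = positive tunicamycin 10 µg/mL, negative DMSO alone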
Of the large screens only hits and unclear results are named; the others gave an inactive call. Many of the other results were omitted from the sample, so hits are more common in it than they were.

COc1ccc2nc(-n3c(O)c(C4=c5ccccc5=NC4=O)[nH]c3=S)sc2c1	CHOP inhibitor 103 (no result: XBP1 UPR activ, CHOP UPR activ)
Cc1ccc(S(=O)(=O)N2C[C@H]3C(=O)C[C@@H](c4ccccc4)N(S(=O)(=O)c4ccc(C)cc4)[C@H]3C[C@H]2c2ccc(Cl)cc2)cc1	none (no result: CHOP inhibitor, XBP1 UPR activ, CHOP UPR activ)
COc1ccc(Cc2nnc(N/N=C/c3ccc(O)cc3)[nH]c2=O)cc1OC	CHOP inhibitor 84.3
CC(=O)N1Cc2ccccc2C(C)CC12CCCC2 (stereo not drawn)	none
Cc1cccc(-c2cc3c(N=O)c4ccccc4c-3n[nH]2)c1	CHOP inhibitor 85
Oc1ccc(Cl)cc1-c1cc(-c2ccccc2Cl)[nH]n1	none
Cc1ccc(S(=O)(=O)N/N=C\c2ccc(Cl)c([N+](=O)[O-])c2)cc1	none
Cc1ccc(-c2nc(SC(C)C(=O)N3CCCC3)n[nH]2)cc1 (stereo not drawn)	none (no result: CHOP inhibitor)
CC(=O)OC1C(N2CCCCC2)c2c(ccc(/C=C/C(=O)N3CCCCC3)c2O)OC1(C)C (stereo not drawn)	CHOP inhibitor 76.8
Cc1cc(NC(=O)CN(C)CC(=O)Nc2ccc(F)c(F)c2F)no1	none (no result: CHOP inhibitor)
O=C(Nc1ccccc1F)C1COc2ccccc2O1 (stereo not drawn)	none (no result: CHOP inhibitor)
CC(=O)c1cc2c(C)c(C(=O)c3ccccc3)oc2cc1O	CHOP inhibitor 83.4
Cc1ccc(C(=O)c2cc3c(cc2N)OCCO3)cc1	CHOP inhibitor 73
CCC(Sc1nnnn1-c1ccccc1)C(=O)NC(C)c1ccccc1 (stereo not drawn)	none
CSC1=NC(C)(C)C=C(/C=C/c2ccc(Cl)cc2Cl)N1	none
CC1C(=O)N(Cc2cn(CCC3OCCCO3)nn2)CCS(=O)(=O)N1Cc1ccc(-c2ccc(Cl)c(Cl)c2)cc1 (stereo not drawn)	none (no result: CHOP inhibitor, XBP1 UPR activ, CHOP UPR activ)
CCOc1ccc(NC(=O)c2cc3ccccc3cc2O)cc1	CHOP inhibitor 75
CC1(C)Oc2ccc3ccc(=O)oc3c2C(N2CCCCC2)C1O (stereo not drawn)	none
O=C(CN(C(=O)CCC(=O)Nc1nccs1)c1ccccc1F)NCC1CCCO1 (stereo not drawn)	CHOP inhibitor 73
Cn1c(O)c(C2=c3ccccc3=NC2=O)[nH]c1=S	CHOP inhibitor 84
NC(=O)c1sc2nc(N3CCCCC3)c3c(c2c1N)CCCC3	CHOP inhibitor 92
O=C(N/N=C/c1ccc(OC(F)F)cc1OC(F)F)NC1CCCCC1	CHOP inhibitor 91
Cc1cc(C(=O)OCC(=O)N2CCc3ccccc32)c(C)o1	CHOP inhibitor 81.5
FC(F)(F)c1cc(-c2ccccc2)nc(N2CCOCC2)n1	CHOP inhibitor 89.8
CCCOc1ccc(NC(=O)C2CC(=O)N/C(=N/N=C(\C)CCc3ccc4c(c3)OCO4)S2)cc1 (stereo not drawn)	CHOP inhibitor 78
O=C(c1ccc2c(=O)n(Cc3ccc4c(c3)OCO4)c(=S)[nH]c2c1)N1CCCCC1	CHOP inhibitor 91.9
COc1ccc(C(=O)/C=C/Sc2nc3ccccc3o2)cc1	CHOP inhibitor 82.4
Cc1cc(N2CCOCC2)nc(-c2ccccc2O)n1	V-ATPase pHluor 60.1
CCOc1ccc(NC(=O)OCCN2CCN(CCc3ccccc3)C(C)C2)cc1 (stereo not drawn)	none (no result: CHOP inhibitor, XBP1 UPR activ, CHOP UPR activ)
O=c1[nH]c(CSc2nc(-c3ccccc3)cs2)nc2ccccc12	none
CCOc1ccc(NC(=O)C2CC(=O)N(CC)C(=Nc3ccc4c(c3)OCO4)S2)cc1 (stereo not drawn)	CHOP inhibitor 72
COc1ccc(CNCc2cccc(OC)c2OC)cc1Br	none
Cc1cc(C)c(O)c(-c2cc(C(=O)Nc3ccc(S(=O)(=O)N4CCOCC4)cc3)[nH]n2)c1	CHOP inhibitor 85
Cc1ccc(C(=O)OCC(=O)Nc2sccc2C(N)=O)cc1NC(=O)c1ccco1	CHOP inhibitor 71.9
COC(=O)/C(C#N)=C1/C=Cc2ccccc2N1	none
O=C(C[C@H]1C[C@@H]2c3cc(NS(=O)(=O)c4ccccc4)ccc3O[C@@H]2[C@H](CO)O1)N1CCOCC1	none (no result: CHOP inhibitor, XBP1 UPR activ, CHOP UPR activ)
C=CCn1cnc2c(oc3ccccc32)c1=O	none (no result: CHOP inhibitor)
Cc1ccc2ncccc2c1NS(=O)(=O)c1ccccc1	CHOP inhibitor 82
O=C(Cn1c(=O)[nH]c2ccccc2c1=O)N1CCN(c2cccc(Cl)c2)CC1	none
CCCCNC(=O)c1cccc2c(=O)c(C)c(-c3ccccc3)oc12	none
Cc1c(-c2ccccc2)oc2c(C(=O)N3CCN(c4ccccc4F)CC3)cccc2c1=O	CHOP inhibitor 71.3
O=C(O)CC1Sc2ccccc2NC1=O (stereo not drawn)	none

High-throughput results from PubChem BioAssay.
